Laboratory results as given in ChEMBL document CHEMBL4765368, “Structure guided design and synthesis of furyl thiazolidinedione derivatives as inhibitors of GLUT 1 and GLUT 4, and evaluation of their anti-leukemic potential” (Eur J Med Chem, 2020).

What was measured:
CCRF-CEM [1] = experiment: Induction of apoptosis in human CCRF-CEM cells assessed as live cells at CC50 measured after 24 hrs by AnnexinV-FITC/propidium iodide staining based flow cytometry analysis (reference value: 92.15%); assay type: functional
How it was run: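 CCRF-CEM cells in RPMI with 10% FBS were seeded in 24-well plates, incubated overnight, given fresh medium, then treated for 24 h. Cells were PBS-washed, spun at 500 g for 5 min at 4 °C, and resuspended in ice-cold binding buffer. They were stained with annexin V-FITC and PI for 15 min on ice in the dark, then read by flow cytometry. Untreated cells were the negative control; triplicates.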

CCRF-CEM [2] = experiment: Cell cycle arrest in human CCRF-CEM cells assessed as decrease in accumulation at S phase measured after 72 hrs by NIM-DAPI staining based flow cytometry; assay type: functional
How it was run: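 An asynchronous CEM culture was seeded at 100,000 cells/well in 1 mL complete RPMI and exposed to 10, 25 or 50 μM for 72 h. Controls were untreated cells, DMSO and hydrogen peroxide. Cells were pelleted at 262 g, resuspended, and stained with NIM-DAPI, which permeabilizes and stains DNA in one step. About 100,000 events per sample were read by flow cytometry. Triplicates.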

[3] = Selectivity index, ratio of IC50 for human WBC to CC50 for human CCRF-CEM cells
How it was run: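 Donor blood was layered on HiSep and centrifuged at 400×g for 30 min; mononuclear cells were washed and RBC-lysed to give WBCs. WBCs were seeded overnight at 37 °C, 5% CO2, then exposed to 2.5–100 µM for 48 h. MTT was added for 4 h at 37 °C, formazan was dissolved in DMSO and A570 read. The CEM CC50 came from a 48 h Hoechst/PI imaging assay.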

[4] = Toxicity in SCID mouse assessed as distress at 1000 mg/kg, ip administered as single dose; assay type: organism-based; settings: in vivo

Structure (SMILES): O=C(CN1C(=O)S/C(=C/c2ccco2)C1=O)Nc1nc2ccccc2s1
- Activity (CCRF-CEM [1]): 26.14%
- Activity (CCRF-CEM [2]): Dose-dependent effect
- Ratio IC50 [3]: 107
- Activity [4]: Toxic
